Assay results published in ChEMBL document CHEMBL5260843 (J Med Chem, 2019).
The source made the active and inactive calls. No cut-off for these calls is given here.

Tests used:
[1] = biological target: T1, DCN1-like protein 1/NEDD8-conjugating enzyme Ubc12 (Homo sapiens, UniProt Q96GG9); experiment: Inhibition of GST-tagged DCN1 PONY domain (unknown origin)/human N-terminal acetylated UBC12 (1 to 12 residues) protein-protein interaction incubated for 1 hr by HTRF analysis; assay type: protein assay
MGC-803 [2] = experiment: Induction of ROS generation in human MGC-803 cells at 3 uM incubated for 24 hrs by DCFH-DA staining based flow cytometry analysis (reference value: 1.2%); assay type: functional
MGC-803 [3] = experiment: Induction of NRF2 accumulation in human MGC-803 cells 0.01 to 10 uM incubated for 24 hrs by Western blot analysis; assay type: functional, cell-based; details: dose 0.01-10 µM
How it was run: (§1)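 Cells in 6-well plates were exposed to compound for 24 h. MGC-803 were grown in DMEM and KYSE70 in RPMI 1640, both with 10% FBS at 37 °C and 5% CO2. Lysates were made in RIPA with protease inhibitors and quantified by BCA. 30 μg protein was run on 8% SDS-PAGE and blotted to nitrocellulose. Primary antibodies were applied overnight at 4 °C, then HRP secondaries, with ECL and film detection. GAPDH was the loading control. Run three times.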

Cullin-1 (Homo sapiens) [4] = biological target: Cullin-1 (Homo sapiens) (UniProt Q13616); experiment: Inhibition of cullin1 neddylation in UBC/DCN1 overactivated human MGC-803 cells at 0.3 to 10 uM incubated for 24 hrs by Western blot analysis; assay type: cell-based; details: dose 0.3-10 µM; how it was run: as §1
MGC-803 [5] = experiment: Inhibition of cullin2 neddylation in UBC/DCN1 overactivated human MGC-803 cells at 0.3 to 10 uM incubated for 24 hrs by Western blot analysis; assay type: cell-based; details: dose 0.3-10 µM; how it was run: as §1
Cullin-4B (Homo sapiens) [6] = biological target: Cullin-4B (Homo sapiens) (UniProt Q13620); experiment: Inhibition of cullin4B neddylation in UBC/DCN1 overactivated human MGC-803 cells at 0.3 to 10 uM incubated for 24 hrs by Western blot analysis; assay type: cell-based; details: dose 0.3-10 µM; how it was run: as §1
Cullin-4A (Homo sapiens) [7] = biological target: Cullin-4A (Homo sapiens) (UniProt Q13619); experiment: Inhibition of cullin4A neddylation in UBC/DCN1 overactivated human MGC-803 cells at 0.3 to 10 uM incubated for 24 hrs by Western blot analysis; assay type: cell-based; details: dose 0.3-10 µM; how it was run: as §1
MGC-803 [8] = experiment: Induction of ROS generation in human MGC-803 cells at 1 uM incubated for 24 hrs by DCFH-DA staining based flow cytometry analysis (reference value: 1.2%); assay type: functional
Cullin-5 (Homo sapiens) [9] = biological target: T2, Cullin-5 (Homo sapiens) (UniProt Q93034); experiment: Inhibition of cullin5 neddylation in UBC/DCN1 overactivated human MGC-803 cells at 0.3 to 10 uM incubated for 24 hrs by Western blot analysis; assay type: cell-based; details: dose 0.3-10 µM; how it was run: as §1
T2 sequence (whole entry): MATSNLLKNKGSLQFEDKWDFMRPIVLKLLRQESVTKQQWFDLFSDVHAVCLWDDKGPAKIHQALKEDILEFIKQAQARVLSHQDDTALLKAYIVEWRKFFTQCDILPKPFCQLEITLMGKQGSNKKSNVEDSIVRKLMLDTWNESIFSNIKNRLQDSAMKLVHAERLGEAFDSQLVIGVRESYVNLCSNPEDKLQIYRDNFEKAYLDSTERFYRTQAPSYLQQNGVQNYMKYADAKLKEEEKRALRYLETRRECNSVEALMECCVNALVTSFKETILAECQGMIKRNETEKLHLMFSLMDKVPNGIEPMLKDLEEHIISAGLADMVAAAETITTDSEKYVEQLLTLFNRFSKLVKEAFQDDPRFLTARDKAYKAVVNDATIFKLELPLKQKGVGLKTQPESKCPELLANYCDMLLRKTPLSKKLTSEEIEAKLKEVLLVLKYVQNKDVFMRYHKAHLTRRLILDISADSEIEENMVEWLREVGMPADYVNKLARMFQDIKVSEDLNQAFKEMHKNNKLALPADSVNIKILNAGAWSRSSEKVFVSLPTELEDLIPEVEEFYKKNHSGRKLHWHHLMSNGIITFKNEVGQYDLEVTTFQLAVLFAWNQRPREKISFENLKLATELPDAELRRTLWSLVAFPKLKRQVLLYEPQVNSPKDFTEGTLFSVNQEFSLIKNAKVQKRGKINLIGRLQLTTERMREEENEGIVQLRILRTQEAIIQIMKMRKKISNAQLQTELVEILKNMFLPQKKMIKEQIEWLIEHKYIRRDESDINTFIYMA

MGC-803 [10] = experiment: Induction of ROS generation in human MGC-803 cells at 0.3 uM incubated for 24 hrs by DCFH-DA staining based flow cytometry analysis (reference value: 1.2%); assay type: functional
MGC-803 [11] = experiment: Inhibition of cullin3 neddylation in UBC/DCN1 overactivated human MGC-803 cells incubated for 24 hrs by Western blot analysis; assay type: cell-based; how it was run: as §1
MGC-803 [12] = experiment: Induction of ROS generation in human MGC-803 cells at 0.3 uM incubated for 24 hrs by DCFH-DA staining based flow cytometry analysis (reference value: 2%); assay type: functional
MGC-803 [13] = experiment: Induction of ROS generation in human MGC-803 cells at 1 uM incubated for 24 hrs by DCFH-DA staining based flow cytometry analysis (reference value: 2%); assay type: functional
MGC-803 [14] = experiment: Induction of ROS generation in human MGC-803 cells at 3 uM incubated for 24 hrs by DCFH-DA staining based flow cytometry analysis (reference value: 2%); assay type: functional
[15] = biological target: T1, DCN1-like protein 1/NEDD8-conjugating enzyme Ubc12; experiment: Inhibition of biotinylated DCN1 PONY domain (unknown origin)/human N-terminal acetylated UBC12 (1 to 12 residues) protein-protein interaction incubated for 1 hr by TR-FRET analysis; assay type: protein assay
Cullin-1 (Homo sapiens) [16] = biological target: Cullin-1 (Homo sapiens) (UniProt Q13616); experiment: Inhibition of cullin1 neddylation in UBC/DCN1 overactivated human MGC-803 cells at 1 uM incubated for 24 hrs by Western blot analysis; assay type: cell-based; how it was run: as §1
Cullin-4A (Homo sapiens) [17] = biological target: Cullin-4A (Homo sapiens) (UniProt Q13619); experiment: Inhibition of cullin4A neddylation in UBC/DCN1 overactivated human MGC-803 cells at 1 uM incubated for 24 hrs by Western blot analysis; assay type: cell-based; how it was run: as §1
MGC-803 [18] = experiment: Induction of p27 accumulation in human MGC-803 cells 0.03 to 3 uM incubated for 24 hrs by Western blot analysis; assay type: functional, cell-based; details: dose 0.03-3 µM; how it was run: as §1
MGC-803 [19] = experiment: Inhibition of cullin2 neddylation in UBC/DCN1 overactivated human MGC-803 cells at 1 uM incubated for 24 hrs by Western blot analysis; assay type: cell-based; how it was run: as §1
MGC-803 [20] = experiment: Induction of NRF2 accumulation in human MGC-803 cells 0.03 to 3 uM incubated for 24 hrs by Western blot analysis; assay type: functional, cell-based; details: dose 0.03-3 µM; how it was run: as §1
MGC-803 [21] = experiment: Inhibition of cullin3 neddylation in UBC/DCN1 overactivated human MGC-803 cells at 1 uM incubated for 24 hrs by Western blot analysis; assay type: cell-based; how it was run: as §1
Cullin-4B (Homo sapiens) [22] = biological target: Cullin-4B (Homo sapiens) (UniProt Q13620); experiment: Inhibition of cullin4B neddylation in UBC/DCN1 overactivated human MGC-803 cells at 1 uM incubated for 24 hrs by Western blot analysis; assay type: cell-based; how it was run: as §1
MGC-803 [23] = experiment: Induction of p21 accumulation in human MGC-803 cells 0.03 to 3 uM incubated for 24 hrs by Western blot analysis; assay type: functional, cell-based; details: dose 0.03-3 µM; how it was run: as §1
Cullin-5 (Homo sapiens) [24] = biological target: T2, Cullin-5 (Homo sapiens); experiment: Inhibition of cullin5 neddylation in UBC/DCN1 overactivated human MGC-803 cells at 1 uM incubated for 24 hrs by Western blot analysis; assay type: cell-based; how it was run: as §1

T1 sequence (Q96GG9 whole entry, the tested form may be a part): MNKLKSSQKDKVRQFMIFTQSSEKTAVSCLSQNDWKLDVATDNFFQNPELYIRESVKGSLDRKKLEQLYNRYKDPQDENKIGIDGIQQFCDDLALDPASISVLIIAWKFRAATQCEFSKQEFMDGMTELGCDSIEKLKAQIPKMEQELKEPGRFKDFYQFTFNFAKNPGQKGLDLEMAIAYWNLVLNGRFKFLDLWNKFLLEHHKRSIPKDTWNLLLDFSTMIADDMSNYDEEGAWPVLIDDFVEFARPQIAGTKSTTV
T1 sequence (P61081 whole entry, further chain, the tested form may be a part): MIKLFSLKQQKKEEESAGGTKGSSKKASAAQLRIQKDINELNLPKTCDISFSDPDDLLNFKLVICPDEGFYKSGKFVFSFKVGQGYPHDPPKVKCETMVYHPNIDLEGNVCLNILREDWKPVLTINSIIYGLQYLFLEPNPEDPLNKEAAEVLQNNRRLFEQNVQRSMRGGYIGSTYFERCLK
Sequence of Cullin-4B (Homo sapiens) (Q13620 whole entry): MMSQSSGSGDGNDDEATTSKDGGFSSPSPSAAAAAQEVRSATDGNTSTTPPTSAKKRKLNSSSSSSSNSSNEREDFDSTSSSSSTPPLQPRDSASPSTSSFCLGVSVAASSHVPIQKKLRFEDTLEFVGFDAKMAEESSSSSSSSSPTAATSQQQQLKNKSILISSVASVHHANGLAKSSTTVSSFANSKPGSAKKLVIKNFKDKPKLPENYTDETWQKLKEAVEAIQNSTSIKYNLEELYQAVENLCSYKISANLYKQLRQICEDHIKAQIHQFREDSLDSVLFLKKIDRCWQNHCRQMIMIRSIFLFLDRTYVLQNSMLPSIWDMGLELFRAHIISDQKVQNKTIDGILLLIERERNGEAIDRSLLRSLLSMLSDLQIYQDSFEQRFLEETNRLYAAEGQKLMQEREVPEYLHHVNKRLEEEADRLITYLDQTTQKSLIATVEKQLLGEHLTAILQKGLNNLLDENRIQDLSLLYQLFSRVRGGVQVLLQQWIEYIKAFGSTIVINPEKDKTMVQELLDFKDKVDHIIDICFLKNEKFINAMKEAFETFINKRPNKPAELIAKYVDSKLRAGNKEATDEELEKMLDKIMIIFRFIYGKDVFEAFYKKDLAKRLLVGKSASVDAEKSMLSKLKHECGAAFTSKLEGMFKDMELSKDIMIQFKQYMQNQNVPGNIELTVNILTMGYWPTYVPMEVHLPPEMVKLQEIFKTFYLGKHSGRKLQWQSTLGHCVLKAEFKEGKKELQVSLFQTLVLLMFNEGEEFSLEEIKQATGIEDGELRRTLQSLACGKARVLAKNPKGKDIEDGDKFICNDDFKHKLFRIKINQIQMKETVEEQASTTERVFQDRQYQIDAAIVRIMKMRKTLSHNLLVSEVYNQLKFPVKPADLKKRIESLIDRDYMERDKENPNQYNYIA
Sequence of Cullin-1 (Homo sapiens) (Q13616 whole entry): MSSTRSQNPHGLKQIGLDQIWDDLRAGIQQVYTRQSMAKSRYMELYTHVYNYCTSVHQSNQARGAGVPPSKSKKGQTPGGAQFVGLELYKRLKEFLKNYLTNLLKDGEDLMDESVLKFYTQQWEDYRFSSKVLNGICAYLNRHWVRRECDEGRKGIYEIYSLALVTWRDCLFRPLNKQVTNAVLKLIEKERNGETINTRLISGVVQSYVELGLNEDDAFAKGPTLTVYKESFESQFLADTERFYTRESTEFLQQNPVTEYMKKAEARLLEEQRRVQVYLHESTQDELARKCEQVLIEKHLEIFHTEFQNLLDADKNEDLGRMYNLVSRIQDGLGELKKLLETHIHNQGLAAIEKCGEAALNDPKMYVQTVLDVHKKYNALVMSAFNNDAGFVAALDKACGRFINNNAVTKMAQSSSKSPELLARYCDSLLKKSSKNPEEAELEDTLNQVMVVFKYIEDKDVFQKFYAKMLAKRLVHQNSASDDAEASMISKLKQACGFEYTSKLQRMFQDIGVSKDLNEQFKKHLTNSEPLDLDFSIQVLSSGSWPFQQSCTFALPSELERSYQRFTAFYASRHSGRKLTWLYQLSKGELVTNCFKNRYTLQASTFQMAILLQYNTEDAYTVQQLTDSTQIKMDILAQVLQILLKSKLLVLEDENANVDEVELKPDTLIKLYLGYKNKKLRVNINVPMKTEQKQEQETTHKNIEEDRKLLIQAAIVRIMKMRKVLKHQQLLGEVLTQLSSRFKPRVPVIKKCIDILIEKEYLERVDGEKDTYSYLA
Sequence of Cullin-4A (Homo sapiens) (Q13619 whole entry): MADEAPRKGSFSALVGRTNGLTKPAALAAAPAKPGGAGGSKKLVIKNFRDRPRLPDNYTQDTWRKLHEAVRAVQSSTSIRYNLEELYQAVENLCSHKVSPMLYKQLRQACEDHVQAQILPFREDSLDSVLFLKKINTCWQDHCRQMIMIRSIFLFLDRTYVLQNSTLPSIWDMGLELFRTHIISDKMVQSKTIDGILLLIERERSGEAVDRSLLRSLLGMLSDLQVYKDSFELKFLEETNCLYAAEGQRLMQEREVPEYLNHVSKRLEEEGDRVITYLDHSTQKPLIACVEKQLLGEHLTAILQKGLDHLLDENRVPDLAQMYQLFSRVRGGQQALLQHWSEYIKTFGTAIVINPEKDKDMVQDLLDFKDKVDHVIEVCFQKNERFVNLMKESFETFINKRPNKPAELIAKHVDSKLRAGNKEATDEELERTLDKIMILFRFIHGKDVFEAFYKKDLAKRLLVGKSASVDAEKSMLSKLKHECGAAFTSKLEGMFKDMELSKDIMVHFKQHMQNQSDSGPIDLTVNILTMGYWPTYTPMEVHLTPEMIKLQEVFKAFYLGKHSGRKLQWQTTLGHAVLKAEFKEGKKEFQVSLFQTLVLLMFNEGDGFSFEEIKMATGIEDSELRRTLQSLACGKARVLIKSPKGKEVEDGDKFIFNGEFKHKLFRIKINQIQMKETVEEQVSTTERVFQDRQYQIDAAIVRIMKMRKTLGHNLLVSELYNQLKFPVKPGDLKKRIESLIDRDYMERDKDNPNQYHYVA

| Structure (SMILES) | IC50 [1] | other results |
| --- | --- | --- |
| CN(C)CCn1nnnc1Sc1cc(-c2ccccc2)nc2ncnn12 | 130 nM | – |
| CCC(=O)N[C@@H](Cc1nc2ccc(C(C)C)cc2s1)C(=O)N[C@H](CNC(=O)CCN1CCOCC1)C1CCCCC1 | – | Activity (MGC-803 [2]): 1.3%; Activity (MGC-803 [3]): Active; inhibition (Cullin-1 (Homo sapiens) [4]): inactive; inhibition (MGC-803 [5]): inactive; inhibition (Cullin-4B (Homo sapiens) [6]): inactive; inhibition (Cullin-4A (Homo sapiens) [7]): inactive; Activity (MGC-803 [8]): 0.7%; inhibition (Cullin-5 (Homo sapiens) [9]): inactive; Activity (MGC-803 [10]): 1.3%; inhibition (MGC-803 [11]): Dose-Dependent Effect |
| C#CCSc1nc2nc(-c3ccccc3)cc(Sc3nnnn3CCN(C)C)n2n1 | 79 nM | – |
| Cc1cc(Sc2nnnn2CCN(C)C)n2nccc2n1 | 4210 nM | – |
| Cc1cc(Sc2nnnn2CCN(C)C)n2nc(SCC3CC3)nc2n1 | 59 nM | – |
| Cc1cc(Sc2nnnn2CCN(C)C)n2nc(SCc3ccccc3C(F)(F)F)nc2n1 | 654 nM | – |
| Cc1cc(Sc2nnnn2CCN(C)C)n2nc(SCc3ccccc3[N+](=O)[O-])nc2n1 | 24 nM | – |
| C#CCSc1nc2nc(C)cc(Sc3nnnn3CCN(C)C)n2n1 | 67 nM | – |
| Cc1cc(Sc2nnnn2CCN(C)C)n2nc(SCc3ccc(Br)cc3)nc2n1 | 15 nM | – |
| c1ccc(-c2cc(Sc3nnnn3-c3ccccc3)n3ncnc3n2)cc1 | 15800 nM | – |
| Cc1cc(Sc2nnnn2CCN(C)C)n2nc(SCc3ccc(C(F)(F)F)cc3)nc2n1 | 186 nM | – |
| CN(C)CCn1nnnc1Sc1c2c(nc3ncnn13)CCC2 | 61 nM | – |
| COc1ccc(CSc2nc3nc(C)cc(Sc4nnnn4CCN(C)C)n3n2)cc1 | 28 nM | – |
| CC(C)c1cc(Sc2nnnn2CCN(C)C)n2ncnc2n1 | 1360 nM | – |
| Cc1cc(Sc2nnnn2CCN(C)C)n2nc(SCc3cc(=O)oc4c3ccc3ccccc34)nc2n1 | 309 nM | – |
| Cc1cc(Sc2nnnn2CCN(C)C)n2nc(SCCc3ccccc3)nc2n1 | 438 nM | – |
| CN(C)CCn1nnnc1Sc1ncnc2ccsc12 | > 50000 nM | – |
| Cc1cc(Sc2nnnn2CCN(C)C)n2nc(SCCCc3ccccc3)nc2n1 | 532 nM | – |
| Cc1cc(Sc2nnnn2CCN(C)C)n2nc(SCc3ccc(F)c(Cl)c3)nc2n1 | 22 nM | – |
| C=CCSc1nc2nc(C)cc(Sc3nnnn3CCN(C)C)n2n1 | 137 nM | – |
| Cc1cc(Sc2nnnn2CCN(C)C)n2nc(SCc3ccccc3Br)nc2n1 | 824 nM | – |
| Cc1cc(Sc2nnnn2CCN(C)C)n2nc(SCc3cccc(Br)c3)nc2n1 | 195 nM | – |
| Cc1cc(Sc2nnnn2CCN(C)C)n2nc(SCc3cccc4ccccc34)nc2n1 | 209 nM | – |

| Structure (SMILES) | IC50 [1] | other results |
| --- | --- | --- |
| CCCSc1nc2nc(C)cc(Sc3nnnn3CCN(C)C)n2n1 | 214 nM | – |
| CCCCN1CCC(N(Cc2ccccc2)C(=O)Nc2ccc(Cl)c(Cl)c2)CC1 | – | Activity (MGC-803 [12]): 0.7%; Activity (MGC-803 [13]): 0.5%; Activity (MGC-803 [14]): 0.2%; IC50 [15]: 60 nM |
| Cc1ccc(CSc2nc3nc(C)cc(Sc4nnnn4CCN(C)C)n3n2)cc1 | 78 nM | – |
| Cc1cc(Sc2nnnn2CCN(C)C)n2nc(SCc3ccc(F)cc3)nc2n1 | 16 nM | – |
| Cc1nc2nc(SCc3ccc(Cl)cc3)nn2c(Sc2nnnn2CCN(C)C)c1C | 3360 nM | – |
| CN(C)CCn1nnnc1Sc1cc(-c2ccccc2)nc2nc(SCc3ccccc3)nn12 | 290 nM | – |
| Oc1ccc(-n2nnnc2Sc2cc(-c3ccccc3)nc3ncnn23)cc1 | 3880 nM | – |
| Cc1cc(Sc2nnnn2CCN(C)C)n2nc(SC(C)C)nc2n1 | 268 nM | – |
| Cn1nnnc1Sc1cc(-c2ccccc2)nc2ncnn12 | 5820 nM | – |
| CCc1cc(Sc2nnnn2CCN(C)C)n2ncnc2n1 | 706 nM | – |
| COCCOc1cc2ncnc(Sc3nnnn3CCN(C)C)c2cc1OCCOC | > 50000 nM | – |
| Cc1cc(Sc2nnnn2CCN(C)C)n2nc(SCC3CCCCC3)nc2n1 | 58 nM | – |
| Cc1cc(Sc2nnnn2CCN(C)C)n2nc(SCc3ccc([N+](=O)[O-])cc3)nc2n1 | 39 nM | – |
| Cc1cc(Sc2nnnn2CCN(C)C)n2nc(SCc3ccc(Cl)c(F)c3)nc2n1 | 17 nM | – |
| Cc1cc(Sc2nnnn2CCN(C)C)n2nc(SCc3c(Cl)cccc3Cl)nc2n1 | 192 nM | – |
| Cc1cc(Sc2nnnn2CCN(C)C)n2nc(SCc3csc4ccc(Cl)cc34)nc2n1 | 4890 nM | – |
| CCc1cc(Sc2nnnn2CCN(C)C)n2nc(SCc3ccccc3)nc2n1 | 352 nM | – |
| Cc1cc(Sc2nnnn2CCN(C)C)n2nc(SCc3ccccc3)nc2n1 | 22 nM | – |
| Cc1cc(Sc2nnnn2CCN(C)C)n2ncnc2n1 | 51 nM | – |
| NS(=O)(=O)OC[C@@H]1C[C@@H](n2ccc3c(N[C@H]4CCc5ccccc54)ncnc32)C[C@@H]1O | – | inhibition (Cullin-1 (Homo sapiens) [16]): Active; inhibition (Cullin-4A (Homo sapiens) [17]): Active; Activity (MGC-803 [18]): Active; inhibition (MGC-803 [19]): Active; Activity (MGC-803 [20]): Active; inhibition (MGC-803 [21]): Active; inhibition (Cullin-4B (Homo sapiens) [22]): Active; Activity (MGC-803 [23]): Active; inhibition (Cullin-5 (Homo sapiens) [24]): Active |
| Cc1cc(Sc2nnnn2CCN(C)C)n2nc(SCc3cccc(C(F)(F)F)c3)nc2n1 | 1080 nM | – |
| CN(C)CCn1nnnc1Sc1cc(C2CC2)nc2ncnn12 | 127 nM | – |
